Reference: article PMC5598257 (Toxicology Reports, 2015)

What was measured:
Stability = assay type: physicochemical; conditions: for Rate constants, K (×10^4): hydrolysis in phosphate buffer (D2O), pseudo-first-order
Method in brief: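 DMPC was sonicated in D2O phosphate buffer (pH 5.0–8.0) at 30% power for 5 min, 10 s on/off. To 800 μl of buffer with or without vesicles (compound:DMPC 1:5), 15 μl of a 0.337 M CDCl3 stock of test compound was added. 1H NMR ran at 25 °C, 128 scans, 2 s relaxation delay, integrating the C6H signal. Single-point runs. Pseudo-first-order rate constants; inhibition ratio is K without/with DMPC.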

[1] = test system: MDA-MB-435s (human melanoma); test: In vitro cytotoxicity assay; assay type: cell-based; conditions: MDA-MB-435s cells, 72 h, MTT
Method in brief: (§1)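 Cells were grown in DMEM with 10% FBS and seeded at 1–2 × 10^4 per well, depending on the line. Test compound (free, or co-evaporated with DMPC 1:5 from chloroform) was added at once at 250, 50, 10, 2, 0.4 and 0.08 μM. Incubation ran 72 h at 37 °C, 5% CO2. Survival was read by MTT at OD 540 nm. Buffer-treated controls were on a separate plate. Triplicate runs; IC50 by curve fitting.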

[2] = test system: MCF-7 (human breast adenocarcinoma, estrogen-positive); test: In vitro cytotoxicity assay; assay type: cell-based; conditions: MCF-7 cells, 72 h, MTT
Method in brief: as §1

H9C2 (rat myocardium) = test: In vitro cytotoxicity assay; assay type: cell-based; conditions: H9C2 normal cells, 72 h, MTT
Method in brief: as §1

[3] = aqueous solutions, base catalyzed hydrolysis to 5-fluorouracil; cited from earlier work
C6 (rat glial tumor) = test: In vitro cytotoxicity assay; assay type: cell-based; conditions: C6 cells, 72 h, MTT
Method in brief: as §1

[4] = test system: SH-SY-5Y (human neuroblastoma); test: In vitro cytotoxicity assay; assay type: cell-based; conditions: SH-SY-5Y cells, 72 h, MTT
Method in brief: as §1

For `CCCCCCNC(=O)n1cc(F)c(=O)[nH]c1=O` [compound 1, 1-hexylcarbamoyl-5-fluorouracil], the “Rate constants, K (×10^4)” value (Stability; pH 5.0, 25 °C) was 0 ×10^4, the “Rate constants, K (×10^4)” value (Stability; pH 6.0, 25 °C) was 0.17 ×10^4 and the “Rate constants, K (×10^4)” value (Stability; pH 7.0, 25 °C) was 0.54 ×10^4. The “Rate constants, K (×10^4)” value (Stability; pH 8.0, 25 °C) was 0.70 ×10^4, the “Inhibition ratio, K1/K3” value (Stability; pH 8.0, K of 1 alone over K of 1 with DMPC (3)) was “over 7” and the “Time practically kept unharmed” value (Stability; phosphate buffer pH 5, without DMPC) was “more than 14 h”. The “Time degradation completely prevented” value (Stability; with 2 (DMPC, 1:5), phosphate buffer, at decreasing pH) was ≥ 2 days, the “IC50, concentration providing 50% cell killing effect” value [1] was “no activity in vitro” and the “IC50, concentration providing 50% cell killing effect” value [2] was “no activity in vitro”. The “IC50, concentration providing 50% cell killing effect” value (H9C2 (rat myocardium)) was “not cardiotoxic” and the “pH of highest stability” value [3] was ~4.
For `CCCCCCCCCCCCCC(=O)OC[C@H](COP(=O)([O-])OCC[N+](C)(C)C)OC(=O)CCCCCCCCCCCCC` [compound 2, 1,2-dimyristoyl-sn-glycero-3-phosphocholine], the “IC50, concentration providing 50% cell killing effect” value (C6 (rat glial tumor)) was “no cytotoxic effect” and the “IC50, concentration providing 50% cell killing effect” value [4] was “no cytotoxic effect”.
